Data from publication PMC9199349 (ACS chemical biology, 2020).
“Also recorded” adds a separate entry of the source. Where two headings read alike, the source gives them in different places.

How the values were obtained:
[1] = target: human OGG1 (Homo sapiens, UniProt O15527); type: biochemical; details: for inhibition of excision of 8-OH-Gua by OGG1 / inhibition of excision of FapyAde by OGG1: inhibitor 10 μmol/L, genomic DNA, GC-MS/MS; for inhibition at 10 µM: read-out: inhibition of excision of FapyGua by OGG1
Summary of the method: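 Test compound was dissolved in DMSO and added to the reaction mixture of human OGG1 with genomic DNA carrying multiple oxidatively-induced lesions. It was screened at 10 μmol/L, then tested from 0.05 to 10 μmol/L. Excised 8-OH-Gua, FapyGua and FapyAde were quantified by isotope-dilution GC-MS/MS. Controls were no enzyme, no inhibitor, and DMSO alone. Standard deviations were given; significance was set at p < 0.05.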

[2] = test system: HEK293T and HeLa cells; details: cited from earlier work
[3] = test system: HeLa cells; details: LC-MS/MS with isotope-dilution; cited from earlier work
[4] = test system: OGG1; details: read-out: IC50 OGG1, cited from earlier work
[5] = test system: other BER enzymes / other DNA glycosylases; details: cited from earlier work
[6] = test system: Pseudomonas aeruginosa; details: mice infected with Pseudomonas aeruginosa; cited from earlier work
[7] = test system: MTH1; details: read-out: IC50 MTH1; dual inhibitor; cited from earlier work
[8] = highest concentration of 100 μmol/L

Sequence of human OGG1 (O15527 whole entry): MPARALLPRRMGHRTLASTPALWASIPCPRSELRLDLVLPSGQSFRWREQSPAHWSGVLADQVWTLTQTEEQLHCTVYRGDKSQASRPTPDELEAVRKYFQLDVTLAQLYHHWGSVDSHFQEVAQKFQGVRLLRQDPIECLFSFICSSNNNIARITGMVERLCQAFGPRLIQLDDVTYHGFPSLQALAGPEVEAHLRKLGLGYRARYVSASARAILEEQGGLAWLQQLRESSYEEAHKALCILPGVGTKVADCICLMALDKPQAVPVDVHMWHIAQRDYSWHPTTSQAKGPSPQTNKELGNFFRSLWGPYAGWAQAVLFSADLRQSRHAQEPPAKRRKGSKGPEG

SMILES | inhibition of excision of 8-OH-Gua by OGG1 [1] | inhibition of excision of FapyAde by OGG1 [1] | inhibition at 10 µM [1] | toxicity ([2]; concentrations up to 10 μmol/L) | toxicity [2, 8] | level of 8-OH-Gua in DNA [3] | IC50 ([4]; fluorogenic assay of 8-OH-Gua excision) | selectivity for OGG1 over other BER enzymes [5] | inflammation and mortality / survival [6] | IC50 [7] | IC50 ([4]; dual inhibitor)
NC(=O)c1cccc(-c2ccc(S(=O)(=O)Nc3ccc4c(c3)N(C(=O)C3CC3)CCC4)cc2)c1 [SU0268, 4’-(N-(1-(cyclopropanecarbonyl)-1,2,3,4-tetrahydroquinolin-7-yl)sulfamoyl)-[1,1’-biphenyl]-3-carboxamide] | strongly inhibited | quite significant | ~60% | little or no toxicity | moderate toxicity | increase the level of 8-OH-Gua in DNA | 59 nM | selective for inhibiting OGG1 over other BER enzymes | reduced both inflammation and proinflammatory cytokines, and improved animal survival; also recorded: efficacy in reducing inflammation and mortality |  | 
Cc1cnc(N)nc1OCCNC(=O)c1cccc(-c2ccc(S(=O)(=O)Nc3ccc4c(c3)N(C(=O)C3CC3)CCC4)cc2)c1 [SU0383, N-(2-((2-Amino-5-methylpyrimidin-4-yl)oxy)ethyl)-4’-(N-(1-(cyclopropanecarbonyl)-1,2,3,4-tetrahydroquinolin-7-yl)sulfamoyl)-[1,1’-biphenyl]-3-carboxamide] | significant inhibition | quite significant | ~30% | little or no toxicity | moderate toxicity |  |  |  |  | 34 nM | 490 nM
